Laboratory results published in ChEMBL document CHEMBL5653623 (J Pharmacol Exp Ther, 2015).
Activity calls are given as the source filed them. The rule behind the calls is not given here.

What was measured:
[1] = biological target: Leucine-rich repeat serine/threonine-protein kinase 2 (Mus musculus) (UniProt Q5S006); test: In vivo inhibition of LRRK2 in C57Bl/6 mouse kidney assessed as total LRRK2 protein level administered for 11 days and measured after 4 hrs by Western blotting analysis; assay type: functional, organism-based; details: dose 3-120 mg/kg, time 11.0 day
Chain of Leucine-rich repeat serine/threonine-protein kinase 2 (Mus musculus) (Q5S006 whole entry): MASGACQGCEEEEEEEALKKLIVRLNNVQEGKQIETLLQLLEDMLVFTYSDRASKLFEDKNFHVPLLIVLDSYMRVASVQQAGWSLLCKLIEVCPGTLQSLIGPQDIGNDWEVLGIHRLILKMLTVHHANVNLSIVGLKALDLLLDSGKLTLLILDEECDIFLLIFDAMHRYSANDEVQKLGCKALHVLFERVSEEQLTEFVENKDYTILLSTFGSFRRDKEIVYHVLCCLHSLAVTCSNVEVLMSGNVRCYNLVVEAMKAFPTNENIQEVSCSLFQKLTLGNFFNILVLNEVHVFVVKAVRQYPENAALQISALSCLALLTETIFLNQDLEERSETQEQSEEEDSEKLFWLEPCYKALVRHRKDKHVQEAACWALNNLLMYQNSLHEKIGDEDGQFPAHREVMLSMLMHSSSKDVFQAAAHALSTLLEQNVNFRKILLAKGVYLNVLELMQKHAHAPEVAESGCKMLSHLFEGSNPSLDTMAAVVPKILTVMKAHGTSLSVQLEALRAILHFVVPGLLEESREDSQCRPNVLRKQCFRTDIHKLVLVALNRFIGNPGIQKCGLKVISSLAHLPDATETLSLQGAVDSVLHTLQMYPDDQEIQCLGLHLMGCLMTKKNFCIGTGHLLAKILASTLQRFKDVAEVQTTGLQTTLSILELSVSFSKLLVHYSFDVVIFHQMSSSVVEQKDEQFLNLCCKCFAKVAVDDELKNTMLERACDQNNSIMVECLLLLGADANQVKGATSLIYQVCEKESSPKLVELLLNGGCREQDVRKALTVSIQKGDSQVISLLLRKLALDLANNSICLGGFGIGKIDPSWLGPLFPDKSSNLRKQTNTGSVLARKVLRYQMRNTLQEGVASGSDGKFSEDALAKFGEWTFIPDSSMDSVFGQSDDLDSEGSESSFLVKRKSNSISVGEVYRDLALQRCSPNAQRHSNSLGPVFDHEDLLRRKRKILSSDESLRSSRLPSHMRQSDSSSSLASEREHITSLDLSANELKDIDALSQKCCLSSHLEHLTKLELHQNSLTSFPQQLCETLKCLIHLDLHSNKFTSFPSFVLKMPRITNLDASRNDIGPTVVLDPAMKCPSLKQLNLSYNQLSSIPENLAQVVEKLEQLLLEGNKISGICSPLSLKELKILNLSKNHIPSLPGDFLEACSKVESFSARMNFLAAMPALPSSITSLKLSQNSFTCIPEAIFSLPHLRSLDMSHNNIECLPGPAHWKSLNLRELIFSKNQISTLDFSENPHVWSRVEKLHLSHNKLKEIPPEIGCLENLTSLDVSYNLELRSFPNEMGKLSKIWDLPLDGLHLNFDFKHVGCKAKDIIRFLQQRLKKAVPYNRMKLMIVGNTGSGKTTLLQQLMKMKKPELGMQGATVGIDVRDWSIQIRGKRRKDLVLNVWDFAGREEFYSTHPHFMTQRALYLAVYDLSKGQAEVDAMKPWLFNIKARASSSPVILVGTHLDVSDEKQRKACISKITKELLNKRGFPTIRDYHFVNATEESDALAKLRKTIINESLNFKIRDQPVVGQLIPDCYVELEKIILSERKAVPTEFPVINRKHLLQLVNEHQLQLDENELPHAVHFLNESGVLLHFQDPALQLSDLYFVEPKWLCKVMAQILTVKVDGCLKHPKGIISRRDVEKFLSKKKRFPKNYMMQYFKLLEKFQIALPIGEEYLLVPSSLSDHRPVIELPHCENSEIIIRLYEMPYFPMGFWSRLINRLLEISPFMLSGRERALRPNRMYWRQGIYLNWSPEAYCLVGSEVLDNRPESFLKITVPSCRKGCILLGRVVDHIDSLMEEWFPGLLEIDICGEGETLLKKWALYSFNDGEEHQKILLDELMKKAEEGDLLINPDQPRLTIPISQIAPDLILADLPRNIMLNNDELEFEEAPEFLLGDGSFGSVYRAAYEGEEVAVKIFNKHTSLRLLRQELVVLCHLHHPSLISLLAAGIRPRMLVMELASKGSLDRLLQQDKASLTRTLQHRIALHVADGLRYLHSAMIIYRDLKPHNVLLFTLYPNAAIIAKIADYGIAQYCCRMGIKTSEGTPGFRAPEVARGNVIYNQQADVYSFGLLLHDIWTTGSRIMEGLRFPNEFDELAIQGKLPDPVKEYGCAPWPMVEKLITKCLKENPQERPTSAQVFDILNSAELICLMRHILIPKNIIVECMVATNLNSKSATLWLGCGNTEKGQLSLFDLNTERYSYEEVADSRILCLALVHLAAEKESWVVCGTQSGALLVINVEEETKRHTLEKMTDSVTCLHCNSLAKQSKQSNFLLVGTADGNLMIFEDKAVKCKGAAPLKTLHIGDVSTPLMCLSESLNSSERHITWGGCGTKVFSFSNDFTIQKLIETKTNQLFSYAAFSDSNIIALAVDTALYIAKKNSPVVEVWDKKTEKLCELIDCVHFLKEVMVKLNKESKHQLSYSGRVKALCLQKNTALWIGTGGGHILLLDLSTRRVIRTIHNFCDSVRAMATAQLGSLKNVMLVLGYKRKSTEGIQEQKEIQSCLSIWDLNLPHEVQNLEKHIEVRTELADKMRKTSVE
Summary of the method: (§1)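 Same 11-day in-diet design in male C57Bl/6 mice: 3-120 mg/kg/day or untreated diet, killed 4, 8 or 24 h after dark-cycle onset, n = 5 per group. Kidneys dissected for Western blot of pSer935 and total LRRK2, with total LRRK2 detected by MJFF-2 antibody.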

[2] = AUC in C57Bl/6 mouse at 2 mg/kg, iv measured after 480 mins by LC-MS/MS analysis; assay type: ADME, organism-based; details: in vivo
Summary of the method: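 Male C57Bl/6 mice (20-25 g) given a single IV dose (2 mg/kg) or oral dose (10 mg/kg). Blood was sampled at 5, 15, 30, 60, 120, 240, 360 and 480 min and plasma prepared by centrifugation. Plasma drug levels were measured by LC/MS/MS. Values are mean (CV%), N=3.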

[3] = biological target: Leucine-rich repeat serine/threonine-protein kinase 2 (Mus musculus) (UniProt Q5S006); test: In vivo inhibition of LRRK2 in MitoPark mouse brain assessed as total LRRK2 protein level in presence of MJFF-2 antibody by Western blotting analysis; assay type: functional, organism-based
Summary of the method: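 MitoPark mice fed diet targeted to 30 mg/kg/day, or untreated diet, from 5 weeks of age. Cortex collected after 3, 9 or 15 weeks of treatment, n = 10 per group. Blots probed for pSer935 LRRK2, total LRRK2 (MJFF-2 antibody) and GAPDH. pSer935 reported relative to vehicle-diet MitoPark mice.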

[4] = biological target: 5-hydroxytryptamine receptor 2B (Homo sapiens, UniProt P41595); test: Inhibition of serotonin 5-HT2B (unknown origin)
Chain of 5-hydroxytryptamine receptor 2B (P41595 whole entry): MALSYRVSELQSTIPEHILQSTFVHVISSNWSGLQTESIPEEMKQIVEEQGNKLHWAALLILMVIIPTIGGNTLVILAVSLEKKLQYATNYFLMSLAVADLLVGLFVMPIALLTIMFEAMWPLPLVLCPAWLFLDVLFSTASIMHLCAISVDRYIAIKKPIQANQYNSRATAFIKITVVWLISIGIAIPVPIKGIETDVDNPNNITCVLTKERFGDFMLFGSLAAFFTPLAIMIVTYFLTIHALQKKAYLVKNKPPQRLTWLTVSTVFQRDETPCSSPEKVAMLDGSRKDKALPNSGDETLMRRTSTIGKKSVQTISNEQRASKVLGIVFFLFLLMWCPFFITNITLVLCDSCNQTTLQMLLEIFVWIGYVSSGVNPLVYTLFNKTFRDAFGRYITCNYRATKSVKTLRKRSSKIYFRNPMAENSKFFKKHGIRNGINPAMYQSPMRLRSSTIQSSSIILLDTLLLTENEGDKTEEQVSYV
Summary of the method: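 Radioligand binding selectivity screen was run at 10 μM, mean of three determinations. Where inhibition exceeded 50%, full concentration-displacement curves were run in triplicate and IC50 was obtained by nonlinear least-squares regression.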

[5] = biological target: T1, Mitogen-activated protein kinase kinase kinase 5 (Homo sapiens, UniProt Q99683); test: Inhibition of MAP3K5 (unknown origin)
T1 sequence (Q99683 whole entry): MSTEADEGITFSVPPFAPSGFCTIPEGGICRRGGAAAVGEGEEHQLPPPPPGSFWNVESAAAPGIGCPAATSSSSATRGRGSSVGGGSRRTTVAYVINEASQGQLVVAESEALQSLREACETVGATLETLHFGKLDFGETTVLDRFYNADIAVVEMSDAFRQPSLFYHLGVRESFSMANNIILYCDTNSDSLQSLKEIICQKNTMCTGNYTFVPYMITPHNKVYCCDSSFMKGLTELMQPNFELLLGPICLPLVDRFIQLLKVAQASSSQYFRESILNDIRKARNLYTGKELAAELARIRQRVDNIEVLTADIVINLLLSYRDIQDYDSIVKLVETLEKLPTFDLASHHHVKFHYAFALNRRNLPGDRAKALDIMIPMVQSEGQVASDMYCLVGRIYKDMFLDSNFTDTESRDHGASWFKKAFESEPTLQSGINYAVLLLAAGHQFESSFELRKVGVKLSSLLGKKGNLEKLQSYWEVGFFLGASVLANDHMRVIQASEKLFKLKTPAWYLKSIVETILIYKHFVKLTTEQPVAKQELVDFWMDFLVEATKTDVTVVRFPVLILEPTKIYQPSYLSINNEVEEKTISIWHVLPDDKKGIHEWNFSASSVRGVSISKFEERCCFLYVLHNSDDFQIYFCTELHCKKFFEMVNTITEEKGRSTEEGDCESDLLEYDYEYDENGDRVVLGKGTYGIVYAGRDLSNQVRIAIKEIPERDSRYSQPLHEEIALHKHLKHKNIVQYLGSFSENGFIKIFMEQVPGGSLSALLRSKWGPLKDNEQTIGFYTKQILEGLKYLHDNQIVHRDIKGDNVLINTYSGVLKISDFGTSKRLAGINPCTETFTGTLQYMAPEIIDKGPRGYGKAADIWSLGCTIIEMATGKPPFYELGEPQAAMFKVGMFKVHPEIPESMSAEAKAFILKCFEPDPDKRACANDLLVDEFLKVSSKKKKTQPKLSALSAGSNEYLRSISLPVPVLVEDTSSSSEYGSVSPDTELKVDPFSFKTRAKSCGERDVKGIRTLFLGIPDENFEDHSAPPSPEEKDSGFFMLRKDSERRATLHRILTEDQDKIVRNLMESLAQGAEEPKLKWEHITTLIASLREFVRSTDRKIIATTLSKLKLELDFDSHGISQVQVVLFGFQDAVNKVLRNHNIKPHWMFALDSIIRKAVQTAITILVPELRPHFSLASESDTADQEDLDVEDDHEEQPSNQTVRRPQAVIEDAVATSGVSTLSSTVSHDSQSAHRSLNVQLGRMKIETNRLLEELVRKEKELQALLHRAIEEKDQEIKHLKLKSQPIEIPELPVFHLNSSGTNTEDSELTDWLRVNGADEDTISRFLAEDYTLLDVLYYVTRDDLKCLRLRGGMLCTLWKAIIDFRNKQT

[6] = Toxicity in C57Bl/6 mouse assessed as change in body weight measured after 11 days; details: in vivo, 264 h, time 11 day
Summary of the method: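 Male C57Bl/6 mice, singly housed on a reversed 12 h light cycle, were fed diet formulated to give 3, 10, 30, 60 or 120 mg/kg/day (assumes 3 g/day intake) or untreated diet for 11 days. Body weight and food intake were monitored. Spontaneous locomotion and rearing were recorded over 60 min. On day 11, mice were euthanized 4, 8 or 24 h after dark onset and plasma and brain drug levels measured; n = 5 per group.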

[7] = Unbound fraction in C57Bl/6 mouse plasma; assay type: ADME, cell-free
Summary of the method: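 Plasma and brain binding were determined by equilibrium dialysis at 1 μM.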

Mus musculus [8] = test: Effect on behavioral changes in 14 weeks old MitoPark mouse striatum assessed as TH level at 30 mg/kg/day by […] relative to control; assay type: functional
Summary of the method: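 Striatal protein (20 μg) from diet-treated MitoPark and wild-type mice was denatured at 70 °C for 10 min and run on 3-8% Tris-acetate gels. Blots were probed with anti-tyrosine hydroxylase and anti-GAPDH overnight at 4 °C, then an HRP secondary. TH is expressed as % of control.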

[9] = Unbound brain concentration in C57Bl/6 mouse at 30 mg/kg, po administered for 1 hr; assay type: ADME, organism-based; details: in vivo
Mus musculus [10] = test: Effect on behavioral phenotype in 11 weeks old MitoPark mouse assessed as decreased rearing behavior at 30 mg/kg/day administered for 6 weeks and measured after 60 mins; assay type: functional, organism-based
Summary of the method: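 MitoPark mice, 5 weeks old, were allocated by baseline 60-min LMA to untreated diet or diet targeting 30 mg/kg/day (reformulated every 3 weeks). Wild-type littermates received vehicle diet. Body weight and food intake were recorded weekly. 60-min LMA (distance, rearing) was run at 8, 11, 14 and 17 weeks of age.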

[11] = biological target: Leucine-rich repeat serine/threonine-protein kinase 2 (Mus musculus) (UniProt Q5S006); test: In vivo inhibition of LRRK2 in C57Bl/6 mouse kidney assessed as reduction in pSer935 LRRK2 administered for 11 days by Western blotting analysis; assay type: functional, organism-based; details: time 11.0 day; summary of the method: as §1

## C[C@@H]1CN(c2cc(-c3n[nH]c4ccc(OC5(C)CC5)cc34)ncn2)C[C@H](C)O1 [MLi-2]
[1]
  inhibition: Dose-Dependent Effect
[2]
  AUC at 8 h: 0.664 µM·h
[3]
  inhibition: inactive
[4]
  IC50: 1200 nM
[5]
  IC50: 428 nM
[6]
  Activity: Non-Toxic
[7]
  fraction unbound: 0.008
Mus musculus [8]
  Activity: 42.6%
[9]
  Drug uptake(free): 91.8 nM
Mus musculus [10]
  Activity: Active
[11]
  inhibition: Active
